The values below come from ChEMBL document CHEMBL1152588, “New potent P-glycoprotein modulators with the cucurbitane scaffold and their synergistic interaction with doxorubicin on resistant cancer cells” (Bioorg Med Chem, 2009).

Data set [1] deals with L5178Y. Briefly: Reversal of multidrug resistance in mouse L5178Y cells assessed as mean fluorescence intensity of rhodamine-123 uptake after 10 mins by flow cytometry. Format: functional. Put shortly: (§1)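 Parental and MDR1-transfected L5178 cells at 2×10^6/mL in serum-free McCoy's 5A. Compound (0.5–20 µM; verapamil 22 µM as positive control) added 10 min at room temperature, then rhodamine 123 20 min at 37 °C. Cells washed twice, resuspended in PBS, flow cytometry on 10,000 cells (FSC, SSC, mean FL-1). FAR = (MDR treated/MDR control)/(parental treated/parental control); single representative experiment.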
On the technique in general: Flow cytometry measures light scatter and fluorescence of single cells or particles in a stream.

Data set [2] addresses T1, ATP-dependent translocase ABCB1 (Homo sapiens, UniProt P08183). Briefly: Reversal of human MDR1-mediated multidrug resistance in mouse L5178Y cells expressing MDR1 assessed as fluorescence activity ratio at 2 uM after 10 mins by rhodamine-123 exclusion test. The format is cell-based. Put shortly:
as §1

The target in data set [3] is T1, ATP-dependent translocase ABCB1. As to the kind of experiment: Reversal of human MDR1-mediated multidrug resistance in mouse L5178Y cells expressing MDR1 assessed as forward scatter count measured by cell size ratio at 2 uM after 10 mins by flow cytometry. The format is cell-based. Summed up: as §1
For data set [4] the target is unchanged. As to the kind of experiment: Reversal of human MDR1-mediated multidrug resistance in mouse L5178Y cells expressing MDR1 assessed as side scatter count measured by cell size ratio at 2 uM after 10 mins by flow cytometry. The format is cell-based. Summed up:
as §1

Data set [5] shares this target. Briefly: Reversal of human MDR1-mediated multidrug resistance in mouse L5178Y cells expressing MDR1 assessed as side scatter count measured by cell size ratio at 20 uM after 10 mins by flow cytometry. Format: cell-based. Put shortly: as §1
The target is the same in data set [6]. As to the kind of experiment: Reversal of human MDR1-mediated multidrug resistance in mouse L5178Y cells expressing MDR1 assessed as forward scatter count measured by cell size ratio at 20 uM after 10 mins by flow cytometry. Format: cell-based. Put shortly: as §1
For data set [7] the target is unchanged. Briefly: Reversal of human MDR1-mediated multidrug resistance in mouse L5178Y cells expressing MDR1 assessed as fluorescence activity ratio at 20 uM after 10 mins by rhodamine-123 exclusion test. Format: cell-based. Put shortly: as §1
Data set [8] in a line: Octanol-water partition coefficient, log D of the compound. Format: physicochemical.
Data set [9] concerns the target T1, ATP-dependent translocase ABCB1. As to the kind of experiment: Reversal of human MDR1-mediated multidrug resistance in mouse L5178Y cells expressing MDR1 assessed as mean fluorescence intensity of rhodamine-123 uptake at 20 uM after 10 mins by flow cytometry. The format is cell-based. Summed up: as §1
Data set [10] has as its system L5178Y. Briefly: Antiproliferative activity against mouse L5178Y cells after 72 hrs by MTT assay. Format: functional. Particulars: read-out: ID50 (the source's name). Summed up:
(§2)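 L5178 mouse T-cell lymphoma cells, parental or transfected with human MDR1 via pHa MDR1/A retrovirus. Transfected cells were kept under 60 ng/mL colchicine. Cells grew in McCoy's 5A with 10% heat-inactivated horse serum at 37 °C, 5% CO2. 1×10^4 cells/well with rising compound concentrations, 72 h at 37 °C. MTT 4 h, SDS 10% overnight, OD 550 nm (ref 630 nm). % inhibition vs cell/medium controls; ID50 mean ± SD of three experiments.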

The test system of data set [11] is L5178Y. Briefly: Potentiation of doxorubicin-induced anticancer activity against mouse L5178Y cells expressing MDR1 assessed as fractional inhibitory concentration after 72 hrs by checkerboard microplate assay. The format is functional. Put shortly: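 Checkerboard combination on MDR1-transfected L5178 lymphoma cells: doxorubicin diluted along one plate axis, resistance modifier along the other; 5×10^4 cells/well; 72 h at 37 °C in CO2 incubator; growth read by MTT staining. FIC = ID50 in combination/ID50 alone for each agent; summed FIX <0.5 synergism, 0.51–1 additive, 1–2 indifferent, >2 antagonism.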

In data set [12] the test system is L5178Y. As to the kind of experiment: Antiproliferative activity against multidrug resistance mouse L5178Y cells expressing human MDR1 after 72 hrs by MTT assay. The format is functional. Particulars: read-out: ID50 (the source's name). Put shortly: as §2
In general terms: Tetrazolium dyes change colour on reduction, which living cells bring about.

In data set [13] the test system is L5178Y. As to the kind of experiment: Reversal of human MDR1-mediated multidrug resistance in mouse L5178Y cells expressing MDR1 assessed as mean fluorescence intensity of rhodamine-123 uptake after 10 mins by flow cytometry. The format is functional. Put shortly: as §1
Data set [14] deals with T1, ATP-dependent translocase ABCB1. As to the kind of experiment: Reversal of human MDR1-mediated multidrug resistance in mouse L5178Y cells expressing MDR1 assessed as mean fluorescence intensity of rhodamine-123 uptake at 2 uM after 10 mins by flow cytometry. Format: cell-based. Put shortly:
as §1

Where only a bound is given, the exact number is not on record here.

T1 sequence (P08183 whole entry): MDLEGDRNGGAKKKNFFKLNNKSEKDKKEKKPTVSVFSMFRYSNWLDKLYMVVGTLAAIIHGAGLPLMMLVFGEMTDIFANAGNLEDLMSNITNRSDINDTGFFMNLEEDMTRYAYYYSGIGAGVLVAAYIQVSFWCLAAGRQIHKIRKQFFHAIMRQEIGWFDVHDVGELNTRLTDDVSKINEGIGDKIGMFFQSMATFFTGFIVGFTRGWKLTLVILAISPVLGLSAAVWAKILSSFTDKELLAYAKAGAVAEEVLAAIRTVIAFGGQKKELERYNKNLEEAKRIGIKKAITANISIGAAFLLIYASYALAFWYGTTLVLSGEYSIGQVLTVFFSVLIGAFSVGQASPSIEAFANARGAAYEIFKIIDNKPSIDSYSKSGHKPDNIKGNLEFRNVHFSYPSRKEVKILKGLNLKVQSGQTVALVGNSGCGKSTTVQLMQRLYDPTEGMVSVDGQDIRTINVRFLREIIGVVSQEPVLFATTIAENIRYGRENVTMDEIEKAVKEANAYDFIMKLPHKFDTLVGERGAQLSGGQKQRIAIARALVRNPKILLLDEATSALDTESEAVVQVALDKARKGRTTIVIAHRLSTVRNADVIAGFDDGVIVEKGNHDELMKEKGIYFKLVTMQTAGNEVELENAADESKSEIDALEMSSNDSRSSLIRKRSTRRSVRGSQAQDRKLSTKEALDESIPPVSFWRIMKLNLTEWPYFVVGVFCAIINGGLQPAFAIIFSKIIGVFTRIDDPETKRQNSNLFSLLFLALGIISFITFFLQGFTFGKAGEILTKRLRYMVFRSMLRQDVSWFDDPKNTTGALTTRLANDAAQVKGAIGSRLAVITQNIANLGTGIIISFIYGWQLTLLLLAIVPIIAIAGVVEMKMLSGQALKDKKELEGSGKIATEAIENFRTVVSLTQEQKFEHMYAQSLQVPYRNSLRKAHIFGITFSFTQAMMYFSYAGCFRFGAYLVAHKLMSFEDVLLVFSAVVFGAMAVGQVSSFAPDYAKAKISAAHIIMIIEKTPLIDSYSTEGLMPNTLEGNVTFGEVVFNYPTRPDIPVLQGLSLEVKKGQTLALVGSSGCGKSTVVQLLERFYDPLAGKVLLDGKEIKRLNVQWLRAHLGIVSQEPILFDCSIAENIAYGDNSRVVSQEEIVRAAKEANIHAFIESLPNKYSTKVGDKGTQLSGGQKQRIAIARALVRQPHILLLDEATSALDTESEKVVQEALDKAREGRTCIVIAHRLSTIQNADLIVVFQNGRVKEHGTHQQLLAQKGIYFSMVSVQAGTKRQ

For `COC(C)(C)/C=C/C[C@@H](C)[C@H]1CC[C@@]2(C)[C@@H]3[C@@H](O[C@H]4O[C@@H](CO)[C@H](O)[C@H](O)[C@@H]4O)C=C4[C@@H](CC[C@H](O)C4(C)C)[C@]3(C)CC[C@]12C` [BALSAMINOSIDE A], the Activity in data set [1] came to 959.5; in data set [2], 1.45; in data set [3] it was 429.6; in data set [4], 253.8; in data set [5], 249.7; in [6] it was 441.6. The Activity in [7] stood at 89.4; in [9], 1171.1; in data set [13], 10.6; in data set [14] it was 19. For the same compound, the logD – broadly, lipophilicity at a set pH, counting ionised and neutral species – in data set [8] amounted to 5.3. The IC50 in data set [10] was found to be 8.3 µM; in data set [12], 20.8 µM. The “fractional inhibitory concentration index (FICI)” value in [11] was 0.37.

As to `CCC(=O)O[C@@H](C=C(C)C)C[C@@H](C)[C@H]1CC[C@@]2(C)[C@@H]3[C@@H](OC)C=C4[C@@H](CC[C@H](O)C4(C)C)[C@]3(C)CC[C@]12C` [KARAVOATE C], the Activity in data set [2] amounted to 1.7; in data set [3], 466.3; in [4], 249.9; in data set [5], 242.5; in data set [6] it was 481.3; in [7] it was 40.6. Besides, the Activity came to 726.8 in [9] and 30.3 in data set [14]. Moreover, the log distribution coefficient (logD) in data set [8] was 8.3. Further, the values for the IC50 in [10] and in data set [12] were 41.4 µM and 43.5 µM, respectively.

With `COC(C)(C)/C=C/C[C@@H](C)[C@H]1CC[C@@]2(C)[C@@H]3[C@@H](O)C=C4[C@@H](CC[C@H](O)[C@]4(C)CO)[C@]3(C)CC[C@]12C` [BALSAMINAGENIN B], the Activity in data set [1] is 959.5; in data set [2], 5.98; in data set [3] it was 428.7; in [4], 261.1; in data set [5], 238.6; in [6], 454.4. Besides, the Activity in [7] is reported as 104.2; in data set [9], 1365.1; in data set [13] it was 10.6; in data set [14], 78.4. Moreover, the logD in data set [8] is 5.8. The IC50 amounted to 15.4 µM in data set [10] and 16.8 µM in data set [12]. For the same compound, in data set [11], the “fractional inhibitory concentration index (FICI)” value worked out at 0.18.

On to `CO[C@H]1C=C2[C@@H](CC[C@H](O)C2(C)C)[C@]2(C)CC[C@]3(C)[C@@H]([C@H](C)C[C@H](C=C(C)C)OC(C)=O)CC[C@@]3(C)[C@H]12` [KARAVOATE A], for which the Activity was 35.2 in [2]; 470.2 in data set [3]; 254.9 in data set [4]; 222.4 in [5]; 518.1 in data set [6]; 34.2 in data set [7]. Further, the Activity worked out at 612.7 in data set [9] and 671.2 in [14]. In data set [8], this compound came in with a logD of 8. In addition, the IC50 in [10] stood at 26 µM; in data set [12], 34.8 µM. The “fractional inhibitory concentration index (FICI)” value in data set [11] worked out at 0.44.

Turning to `CCCC(=O)O[C@@H](C=C(C)C)C[C@@H](C)[C@H]1CC[C@@]2(C)[C@@H]3[C@@H](OC)C=C4[C@@H](CC[C@H](O)C4(C)C)[C@]3(C)CC[C@]12C` [KARAVOATE E], the Activity in [2] is given as 1; in [3] it was 448.7; in [4], 235.9; in data set [5] it was 236.3; in data set [6], 461.9; in [7] it was 21.7. For the same compound, the Activity in data set [9] came to 388.7; in data set [14], 18. The logD in data set [8] was determined as 8.7. Further, the results for the IC50 in data set [10] and in [12] were 51 µM and 73.8 µM, respectively.

Take `CCC(=O)O[C@H]1CC[C@@H]2C(=C[C@H](OC)[C@@H]3[C@@]2(C)CC[C@]2(C)[C@@H]([C@H](C)C[C@H](C=C(C)C)OC(=O)CC)CC[C@@]32C)C1(C)C` [KARAVOATE D]: the Activity in data set [2] amounted to 0.9; in [3], 454; in data set [4] it was 237.9; in data set [5], 230.8; in data set [6], 463.1; in data set [7] it was 2.4. Further, the Activity in data set [9] was found to be 42.3; in data set [14] it was 16.2. In data set [8], this compound came in with a logD of 8.9. In addition, the IC50 in data set [10] and in data set [12] was above 133 µM each time.

For the compound `C[C@H](C/C=C/C(C)(C)O)[C@H]1CC[C@@]2(C)[C@@H]3[C@@H](O)C=C4[C@@H](CC[C@H](O)[C@]4(C)CO)[C@]3(C)CC[C@]12C` [BALSAMINAGENIN A], the Activity in data set [1] was 959.5; in data set [2] it was 1.07; in data set [3], 441.8; in data set [4], 261.2; in data set [5], 257.6; in [6], 447.4. For the same compound, the Activity in [7] stood at 44.3; in data set [9], 579.8; in data set [13], 10.6; in [14], 13.95. For the same compound, the logD in [8] turned out to be 5.2. Further, the IC50 came out at 19.5 µM in [10] and 25.9 µM in data set [12].

Turning to `CO[C@H]1C=C2[C@@H](CC[C@H](OC(C)=O)C2(C)C)[C@]2(C)CC[C@]3(C)[C@@H]([C@H](C)C[C@H](C=C(C)C)OC(C)=O)CC[C@@]3(C)[C@H]12` [KARAVOATE B], the Activity is on record as 5.7 in data set [2]; 454.9 in data set [3]; 247 in data set [4]; 249.3 in data set [5]; 462.9 in data set [6]; 37.5 in data set [7]. The Activity in data set [9] was determined as 671.2; in [14], 102.1. In [8], this compound returned a logD of 8.6. Also, the IC50 was found to be 48.8 µM in [10] and 60.2 µM in data set [12].
